Structures are written as SMILES. Active and inactive are the calls of the source. The calls are words filed in the database; no cut-off is given here.

Assay type in all cases: functional
Test [1] has as its system Xanthomonas oryzae pv. oryzae. Kind of test: Antibacterial activity against Xanthomonas oryzae pv. oryzae XKK.12 assessed as growth inhibition at 1.3 X 10^-3 M measured after 1 to 2 days. The gist of the method: (§1)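 Agar well diffusion. Each pathogen culture was mixed with top agar (PSA, KB or LB; 0.75% w/v agar) at 45 °C, 50 µL culture per 10 mL, and poured over LB plates bearing wells. Compound (25 or 100 µg in 50 µL DMSO) was added to the wells; 50 µL DMSO served as negative control. Plates were incubated at 30 °C for 1–2 days. The inhibition zone was measured in mm, including the 4 mm well. Three repeats, SD.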

Test [2] relates to Xanthomonas oryzae pv. oryzae. The test can be described thus: Antibacterial activity against Xanthomonas oryzae pv. oryzae XKK.12 assessed as growth inhibition at 5.2 X 10^-3 M measured after 1 to 2 days. In a few lines: as §1
The subject of test [3] is Burkholderia glumae. The test can be described thus: Antibacterial activity against Burkholderia glumae AU6208 assessed as growth inhibition at 25 to 100 ug measured after 1 to 2 days. In a few lines: as §1
Test [4] deals with Pseudomonas fuscovaginae. Kind of test: Antibacterial activity against Pseudomonas fuscovaginae UPB0736 assessed as growth inhibition at 25 to 100 ug measured after 1 to 2 days. The gist of the method:
as §1

Test [5] relates to Xanthomonas oryzae pv. oryzae. The test can be described thus: Antibacterial activity against Xanthomonas oryzae pv. oryzae XKK.12 assessed as growth inhibition at 6 X 10^-3 M measured after 1 to 2 days. The following applies: for zone of inhibition at 6000 µM: read-out: IZ. In a few lines: as §1
In test [6] the test system is Xanthomonas oryzae pv. oryzae. Kind of test: Antibacterial activity against Xanthomonas oryzae pv. oryzae XKK.12 assessed as growth inhibition at 1.5 X 10^-3 M measured after 1 to 2 days. In a few lines:
as §1

Test [7] relates to Xanthomonas oryzae pv. oryzae. Kind of test: Antibacterial activity against Xanthomonas oryzae pv. oryzae XKK.12 assessed as growth inhibition at 2 X 10^-3 M measured after 1 to 2 days. The settings on record: read-out: IZ. The gist of the method: as §1
Test [8] deals with Xanthomonas oryzae pv. oryzae. Kind of test: Bacteriostatic activity against Xanthomonas oryzae pv. oryzae XKK.12 assessed as growth inhibition at 0.5 to 1.5 X 10^-4 M measured after 1 to 2 days.
Test [9] relates to Xanthomonas oryzae pv. oryzae. The test can be described thus: Antibacterial activity against Xanthomonas oryzae pv. oryzae XKK.12 assessed as growth inhibition at 2 X 10^-3 measured after 1 to 2 days relative to ampicillin.
The test system of test [10] is Xanthomonas oryzae pv. oryzae. Kind of test: Antibacterial activity against Xanthomonas oryzae pv. oryzae XKK.12 assessed as growth inhibition at 0.5 X 10^-3 M measured after 1 to 2 days. In a few lines: as §1
The test system of test [11] is Xanthomonas oryzae pv. oryzae. The test can be described thus: Antibacterial activity against Xanthomonas oryzae pv. oryzae XKK.12 assessed as growth inhibition at 5.2 X 10^-3 measured after 1 to 2 days relative to ampicillin.
In test [12] the test system is Xanthomonas oryzae pv. oryzae. Kind of test: Bactericidal activity against Xanthomonas oryzae pv. oryzae XKK.12 assessed as growth inhibition at 0.5 to 1.5 X 10^-4 M measured after 6 to 24 hrs.
Test [13] concerns Xanthomonas oryzae pv. oryzae. Kind of test: Antibacterial activity against Xanthomonas oryzae pv. oryzae XKK.12 assessed as growth inhibition at 5.7 X 10^-3 M measured after 1 to 2 days. The following applies: read-out: IZ. The gist of the method: as §1
In test [14] the test system is Xanthomonas oryzae pv. oryzae. The test can be described thus: Antibacterial activity against Xanthomonas oryzae pv. oryzae XKK.12 assessed as growth inhibition at 1.4 X 10^-3 M measured after 1 to 2 days. In a few lines:
as §1

In test [15] the test system is Xanthomonas oryzae pv. oryzae. The test can be described thus: Antibacterial activity against Xanthomonas oryzae pv. oryzae XKK.12 assessed as growth inhibition at 5.6 X 10^-3 M measured after 1 to 2 days. In a few lines: as §1
The subject of test [16] is Xanthomonas oryzae pv. oryzae. The test can be described thus: Antibacterial activity against Xanthomonas oryzae pv. oryzae XKK.12 assessed as growth inhibition at 6 X 10^-3 measured after 1 to 2 days relative to ampicillin.
Test [17] has as its system Xanthomonas oryzae pv. oryzae. Kind of test: Antibacterial activity against Xanthomonas oryzae pv. oryzae XKK.12 assessed as growth inhibition at 1.0 X 10^-3 M measured after 1 to 2 days. The gist of the method:
as §1

Test [18] has as its system Xanthomonas oryzae pv. oryzae. Kind of test: Antibacterial activity against Xanthomonas oryzae pv. oryzae XKK.12 assessed as growth inhibition at 4 X 10^-3 M measured after 1 to 2 days. The gist of the method:
as §1

The subject of test [19] is Xanthomonas oryzae pv. oryzae. Kind of test: Bactericidal activity against Xanthomonas oryzae pv. oryzae XKK.12 assessed as decrease in survival rate at 0.5 to 1.5 X 10^-4 M measured after 6 to 24 hrs.
The test system of test [20] is Xanthomonas oryzae pv. oryzae. The test can be described thus: Antibacterial activity against Xanthomonas oryzae pv. oryzae XKK.12 assessed as growth inhibition at 25 to 100 ug measured after 1 to 2 days. In a few lines: as §1

As for `C=C[C@]1(C)C=C2C3(CO3)C(=O)[C@H]3C(C)(C)CCC[C@]3(C(=O)OC)[C@@]2(O)CC1` (some centres undefined), the “inhibition zone (IZ)” value in [1] and in test [2] was “inactive” each time. In addition, the result in [3] and in [4] was inactive.

For `C=C[C@]1(C)C=C2C(=O)C[C@H]3C(C)(C)CCC[C@]3(C(=O)O)[C@@]2(O)CC1`, the “inhibition zone (IZ)” value in test [5] and in [6] was “inactive” throughout. Moreover, the outcome in test [3] and in test [4] was inactive.

In the case of `C=C[C@@]1(C)CC[C@]2(O)[C@@]3(C(=O)OC)CCCC(C)(C)[C@@H]3C(=O)C(=O)[C@@]23C[C@@H]13`, the “inhibition zone (IZ)” value in test [1] and in [2] was “inactive” throughout. The outcome in test [3] and in test [4] was inactive.

Take `C=C[C@]1(C)C=C2[C@@H](O)C[C@H]3C(C)(C)CCC[C@]3(C(=O)O)[C@@]2(O)CC1`: the “inhibition zone (IZ)” value in test [5] and in test [6] was “inactive” in each case. Also, the result in test [3] and in [4] was inactive.

Consider `C=C[C@]1(C)C=C2[C@@H](O)[C@@]3(O)OC(=O)[C@@]4(CCCC(C)(C)[C@H]34)[C@@]2(O)CC1`, for which the “inhibition zone (IZ)” value in test [5] and in test [6] was “inactive” each time. Besides, the result in test [3] and in test [4] was inactive.

With `C=C[C@@]1(C)CCC2=C(C(=O)[C@@]3(OC(C)=O)OC(=O)[C@@]24CCCC(C)(C)[C@H]34)C1OC(C)=O` (some centres undefined), the zone of inhibition at 2000 µM in test [7] stood at 15.3 mm. For the same compound, in test [8], the outcome was Active. In addition, the “inhibition (INH)” value in [9] turned out to be 29.4%. In addition, the outcome in [3] and in test [4] was inactive. In [10], the “inhibition zone (IZ)” value is “inactive”.

For `C=C[C@]1(C)C=C2C(=O)[C@@]3(OC(C)=O)OC(=O)[C@@]4(CCCC(C)(C)[C@H]34)[C@@]2(O)CC1`, in test [11], the “inhibition (INH)” value is listed as 39.8%. Further, the result in test [8] and in test [12] was Active. The zone of inhibition at 1300 µM in [1] (read-out: IZ) worked out at 15.8 mm. Further, the zone of inhibition at 5200 µM in [2] (read-out: IZ) was determined as 20.7 mm. Moreover, the outcome in [3] and in test [4] was inactive.

For `CC1(C)S[C@@H]2[C@H](NC(=O)[C@H](N)c3ccccc3)C(=O)N2[C@H]1C(=O)O` [AMPICILLIN], the zone of inhibition at 5700 µM in test [13] stood at 52 mm.

Turning to `C=C[C@]1(C)C=C2C(=O)C[C@H]3C(C)(C)CCC[C@]3(C(=O)OC)[C@@]2(O)CC1`, the “inhibition zone (IZ)” value in test [5] and in [6] was “inactive” each time. For the same compound, the outcome in [3] and in test [4] was inactive.

With `C=C[C@@]1(C)CC[C@@]2(O)C(=C1C)C(=O)C(=O)[C@H]1C(C)(C)CCC[C@@]12C(=O)OC`, the “inhibition zone (IZ)” value in test [14] and in test [15] was “inactive” in each case. The result in test [3] and in test [4] was inactive.

Regarding `C=C[C@]1(C)C=C(C=O)[C@@]2(CC1)OC(=O)[C@H]1C(C)(C)CCC[C@@]12C(=O)O`, the “inhibition zone (IZ)” value in test [5] and in test [6] was “inactive” in each case. The outcome in test [3] and in test [4] was inactive.

`CC[C@]1(C)C=C2[C@@H](O)[C@@]3(O)OC(=O)[C@@]4(CCCC(C)(C)[C@H]34)[C@@]2(O)CC1`: the zone of inhibition at 6000 µM in [5] stood at 8.9 mm. Further, the result in [8], in [3] and in [4] was inactive. Further, in test [6], the “inhibition zone (IZ)” value is “inactive”.

Turning to `C=C[C@]1(C)C=C2C3(CO3)C(=O)[C@H]3C(C)(C)CCC[C@]3(C(=O)OC)[C@@]2(OC)CC1` (some centres undefined), the “inhibition zone (IZ)” value in [1] and in test [2] was “inactive” each time. Moreover, the result in [3] and in test [4] was inactive.

For `CC[C@]1(C)C=C2[C@@H](OC(C)=O)[C@@]3(O)OC(=O)[C@@]4(CCCC(C)(C)[C@H]34)[C@@]2(O)CC1`, the “inhibition zone (IZ)” value in [1] and in test [2] was “inactive” each time. Moreover, the outcome in [3] and in [4] was inactive.

Take `CC[C@]1(C)C=C2C(=O)[C@@]3(O)OC(=O)[C@@]4(CCCC(C)(C)[C@H]34)[C@@]2(O)CC1`: the zone of inhibition at 6000 µM in [5] was found to be 11.6 mm. The “growth inhibition (GI)” value in test [16] came to 22.3%. Besides, the outcome in [8] was Active. Further, the “inhibition zone (IZ)” value in test [6] was “inactive”. For the same compound, the result in [3] and in [4] was inactive.

As for `C=C[C@]1(C)C=C2[C@@H](OC(C)=O)[C@@]3(O)OC(=O)[C@@]4(CCCC(C)(C)[C@H]34)[C@@]2(O)CC1`, the outcome in test [3] and in test [4] was inactive. Further, the “inhibition zone (IZ)” value in test [17] and in test [18] was “inactive” each time.

On to `C=C[C@]1(C)C=C2C(=O)[C@@]3(O)OC(=O)[C@@]4(CCCC(C)(C)[C@H]34)[C@@]2(O)CC1` [SPHAEROPSIDIN A], for which the zone of inhibition at 6000 µM in test [5] was 25.5 mm. Moreover, in test [16], the “growth inhibition (GI)” value stood at 49%. In addition, the zone of inhibition at 1500 µM in test [6] (read-out: IZ) came to 18.3 mm. In addition, the outcome in test [12], in test [19] and in [20] was Active.

`C=C[C@]1(C)C=C2[C@@H](O)C(=O)[C@H]3C(C)(C)CCC[C@]3(C(=O)OC)[C@@]2(O)CC1`: the “inhibition zone (IZ)” value in [14] and in test [15] was “inactive” throughout. In addition, the result in test [3] and in test [4] was inactive.

The values are drawn from ChEMBL document CHEMBL1933024, “In vitro antibacterial activity of sphaeropsidins and chemical derivatives toward Xanthomonas oryzae pv. oryzae, the causal agent of rice bacterial blight” (2011).
